CFTR F508del cor: CFTR F508del correction in bronchial cells. CFBE cells, YFP halide quenching; stimulated with forskolin plus potentiator P3; % fluorescence drop versus neutral controls. activity (quench increase), % at 7.58 µM. 350,000 compounds, 0.36% hits. AID 720511;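 active = mean added fluorescence quench of at least 8% versus neutral control, with both replicates also reaching 8%; inconclusive = only one of the mean or replicate conditions met; inactive = mean below 8% and not both replicates reaching 8%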;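 note: cells transiently co-express mutant CFTR-F508del with the halide-sensitive YFP; corrector assay measuring rescue of mutant channel to the surface after 24 h compound exposure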
E-sel inducer: induces E-selectin expression in human endothelial cells. P16581. HUVEC E-selectin immunofluorescence imaging; normalized: neutral wells 0, TNF-alpha wells 100. activation, % at 7.58 µM. 260,000 compounds, 0.37% hits. AID 686992;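 active = mean E-selectin-positive cell signal at least 10% of the positive control, reached in at least 60% of replicates, without over 20% cell loss; inconclusive = no rule given, readout overlaps actives, possibly toxicity-flagged; inactive = the rest, including those meeting only one limit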
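Test system: HUVEC | Signal: Immunofluorescence imaging | Read-out: Percent E-selectin-positive cells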
miR-122 sensor: miR-122 inhibition in Huh7 cells; activation (reporter increase), % at 12.5 µM; Huh7 miR-122 Renilla luciferase sensor, 48 h; neutral wells = 0, positive control = 100; 340,000 compounds, 0.3% hits;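 active = mean replicate activation score at least 90 and every replicate individually at or above 90; inconclusive = only one of the two criteria met; inactive = neither criterion met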;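 note: higher luciferase means less miR-122 activity so hits act as miR-122 inhibitors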
INS-1E GSIS act: primary screen for activators of insulin secretion dependent on glucose, INS-1E cells, GLuc reporter luminescence. INS-1E GLuc reporter insulin secretion, 2-3 h. activation, % at 16.6 µM. 370,000 compounds, 0.61% hits. AID 743287;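 active = lowest replicate activation of at least 40%, so every replicate reaches that level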;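 note: 0% = median of neutral control wells and 100% = median of IBMX positive control wells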
DENV2 CPE rescue: DENV2-induced cell death inhibition; DENV2-infected cells, cytopathic effect rescue, plate reader; CPE inhibition, % at 9.99 µM; 350,000 compounds, 1.7% hits; in the data active = CPE inhibition above about 20%, passing the limit was not always enough; inconclusive = no clear call, values can overlap the other calls; tested in BHK-21 cells;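 note: 0% = median of neutral control wells and 100% = median of positive control wells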
ERAP1 HTS inh: inhibitors of human ERAP1 aminopeptidase; Q9NZ08; recombinant ERAP1, Leu-AMC fluorescence, 60 min; inhibition, % at 10.7 µM; 340,000 compounds, 0.15% hits; AID 652197;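 active = mean replicate inhibition of at least 30%, or all replicates individually reaching that 30% level; inactive = mean below 30% and not every replicate reaching it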;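 note: 0% = neutral control wells and 100% = L-leucinethiol positive control wells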
Target sequence (Q9NZ08 whole entry, looked up): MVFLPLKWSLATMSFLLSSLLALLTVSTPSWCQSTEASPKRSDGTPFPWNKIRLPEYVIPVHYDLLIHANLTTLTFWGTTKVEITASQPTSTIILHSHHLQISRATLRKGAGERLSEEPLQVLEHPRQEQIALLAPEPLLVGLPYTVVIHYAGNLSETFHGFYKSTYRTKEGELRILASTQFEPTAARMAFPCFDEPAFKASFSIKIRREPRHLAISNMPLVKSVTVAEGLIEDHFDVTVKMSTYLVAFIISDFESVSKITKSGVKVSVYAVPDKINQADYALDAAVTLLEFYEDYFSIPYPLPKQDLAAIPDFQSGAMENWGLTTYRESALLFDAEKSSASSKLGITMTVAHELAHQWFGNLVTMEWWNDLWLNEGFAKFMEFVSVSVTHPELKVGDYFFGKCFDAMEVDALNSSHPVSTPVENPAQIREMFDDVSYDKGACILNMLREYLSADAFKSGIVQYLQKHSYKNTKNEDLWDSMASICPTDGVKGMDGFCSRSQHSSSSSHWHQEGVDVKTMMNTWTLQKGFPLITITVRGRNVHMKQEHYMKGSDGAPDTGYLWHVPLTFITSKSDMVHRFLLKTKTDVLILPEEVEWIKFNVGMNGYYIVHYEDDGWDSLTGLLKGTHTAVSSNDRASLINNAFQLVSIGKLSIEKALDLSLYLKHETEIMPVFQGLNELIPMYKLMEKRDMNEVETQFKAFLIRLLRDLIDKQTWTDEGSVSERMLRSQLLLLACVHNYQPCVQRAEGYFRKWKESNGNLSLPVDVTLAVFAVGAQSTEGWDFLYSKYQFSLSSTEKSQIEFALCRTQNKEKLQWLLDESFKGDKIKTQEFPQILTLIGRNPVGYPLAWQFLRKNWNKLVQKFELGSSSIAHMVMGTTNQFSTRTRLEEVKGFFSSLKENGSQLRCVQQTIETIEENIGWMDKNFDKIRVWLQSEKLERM
Starred values were filed as active, the others as inactive; u = inconclusive; x = no result given; [ ] = dose if it differs, or a comment. In the library only some 2.6% were active in any assay of this set; here they are far more common.

SMILES	CFTR F508del cor	E-sel inducer	miR-122 sensor	INS-1E GSIS act	DENV2 CPE rescue	ERAP1 HTS inh
CCC(=O)N1CC2(C1)[C@H](c1ccccc1)[C@H](CO)N2Cc1ccccc1F	1.5	-0.1	x	14.6	-5.8	-0.3
CC(C)NC(=O)N(C)C[C@@H]1Oc2ccc(NC(=O)Cc3ccccc3)cc2C(=O)N([C@H](C)CO)C[C@H]1C	1.9	x	-0.4[16.7 µM]	6.8	77.9*	-2.1
Cc1ccc(NC(=O)C2CCCN2C(=O)c2cccs2)c(C)c1 (stereo unspecified)	1.6	x	x	24.1	-2.5	55.9*
CO[C@@H]1CN(C)C(=O)c2ccc(NC(=O)CC(F)(F)F)cc2OC[C@@H](C)N(C(C)=O)C[C@@H]1C	-4.1	0.3	x	-9.2	-7.9	-3.3
COc1ccc(C(=O)N/N=C/c2ccc(OC)c(CSc3ccccn3)c2)cc1	1.0	x	x	0.7	-5.1	6.1
C[C@H]1CN(C)C(=O)c2cccc(N(C)C)c2O[C@@H]1CN(C)S(C)(=O)=O	x	x	x	13.6	x	x
COc1ccc(S(=O)(=O)Nc2ccc3c(c2)C(=O)N([C@H](C)CO)C[C@@H](C)[C@@H](CN(C)S(C)(=O)=O)OCCCC[C@H](C)O3)cc1	-2.0	0.2	-1.8[16.7 µM]	6.1	0.0	-1.8
Cc1cccc(-c2ccc([C@@H]3[C@H]4CN(S(=O)(=O)c5cccc(C)c5)CCCCN4[C@H]3CO)cc2)c1	2.9	-0.9	3.9[16.7 µM]	8.6	-2.0	-0.8
CCC(=O)Nc1ccc2c(c1)C(=O)N(C)C[C@H](OC)[C@@H](C)CN(C(C)=O)[C@@H](C)CO2	x	0.1	0.4[16.7 µM]	13.8	54.3*	1.8
C[C@H]1CN([C@@H](C)CO)S(=O)(=O)c2ccc(C3=CCCC3)cc2O[C@@H]1CN(C)C(=O)c1ccncc1	1.4	-0.8	-12.7[16.7 µM]	0.8	1.9	4.0
CCCCCCCCCCCCCCCCn1cc[n+](C)c1	-4.1	x	x	186.2*	-21.2	79.1*
O=C(C[C@H]1C[C@@H]2c3cc(NC(=O)C4CCC4)ccc3O[C@@H]2[C@H](CO)O1)NCC1CC1	-0.9	0.4	-1.6[16.7 µM]	1.7	1.5	-1.0
O=S(=O)(NCc1csc(-c2cccs2)n1)c1cccs1	x	x	x	-2.6	-3.1	4.1
C/C(=N\NC(=O)c1cc(-c2cccs2)nc2ccccc12)c1ccccn1	11.8*	x	151.4*	-7.2	-1.0	0.0
CCn1c(=O)c2cc(C(=O)NCCCOC)sc2c2ccccc21	1.8	53.2*	-2.8	x	3.7	-5.9
CCCCNC(=O)c1onc(CS(=O)(=O)c2ccccn2)c1C(=O)NCCCC	0.6	0.3	-2.1	-7.2	40.0*	-2.7
CCOc1ccc(CCNC(=O)COC(=O)CSc2ccccc2C)cc1OCC	-5.1	x	x	57.2*	3.0	3.6
COc1ccc(S(=O)(=O)N2CC3(CN(C(=O)CN(C)C)[C@H](CO)c4c3c3ccc(OC)cc3n4C)C2)cc1	-3.9	0.3	x	26.6	102.3*	2.3
CC(Sc1nnnn1C1CC1)C(=O)Nc1cccc(S(=O)(=O)N2CCOCC2)c1 (stereo unspecified)	-5.0	x	5.7	18.7	-4.5	0.8
COc1ccc(NC(=O)Nc2cccc3c2O[C@@H](CN(C)C(=O)NC2CCCCC2)[C@@H](C)CN([C@H](C)CO)C3=O)cc1	2.5	38.2*	-2.0[16.7 µM]	-9.8	2.9	-1.0
CO[C@H]1CN(C)C(=O)c2ccc(NC(=O)Nc3cc(F)ccc3F)cc2OC[C@@H](C)N(C(=O)c2ccccn2)C[C@H]1C	-2.3	-0.2	x	-0.9	37.7*	-1.5
C[C@H](CO)N1C[C@H](C)[C@@H](CN(C)CC2CC2)Oc2ccc(NC(=O)Nc3ccc(F)cc3)cc2CC1=O	1.9	x	-1.9[16.7 µM]	-3.6	-1.0	1.4
CC(C)NC(=O)N1[C@H](CO)[C@H]2c3ccccc3N(C(=O)Nc3ccc(F)cc3)C[C@H]21	-3.1	0.0	-2.8[16.7 µM]	6.0	27.0*	0.4
Cc1ccc(C(=O)N[C@@H](C)CN2C3=NC[C@H](C(C)C)N3C[C@H]2Cc2ccc(O)cc2)cc1Br	-3.3	0.0	2.5	-16.3	106.2*	x
CN(c1ccccc1)c1nc(N)c(C#N)c(CC#N)c1C#N	x	-0.2	-5.6	66.2*	x	x
SMILES	CFTR F508del cor	E-sel inducer	miR-122 sensor	INS-1E GSIS act	DENV2 CPE rescue	ERAP1 HTS inh
COc1ccccc1OCCn1cc(/C=C(\C#N)C(=O)NCc2ccco2)c2ccccc21	x	0.0	-7.1	-6.9	x	x
COc1cccc2sc3cc(C#Cc4ccccn4)ccc3c(=O)c12	3.6	0.0	3.6	21.5	-12.6	0.6
Cc1ccc(S(=O)(=O)Nc2ccc3c(c2)C(=O)N([C@H](C)CO)C[C@H](C)[C@H](CN(C)CC2CCCCC2)OCCCC[C@H](C)O3)cc1	-2.7	-0.1	-13.1[16.7 µM]	12.3	9.8	-2.8
O=C(NCC(c1ccco1)N1CCc2ccccc21)c1ccccc1Cl (stereo unspecified)	3.8	2.3	x	-6.7	-4.0	-3.4
CC(C)NC(=S)N1CCn2c(nc3ccccc32)C1	-1.9	-0.2	116.0*	-6.0	u	-4.0
C[C@@H]1CN([C@@H](C)CO)C(=O)c2cc(NC(=O)c3ccncc3)ccc2O[C@@H](C)CCCCO[C@H]1CN(C)S(C)(=O)=O	3.0	-0.1	20.2[16.7 µM]	19.2	8.8	x
C[C@H]1CN([C@@H](C)CO)C(=O)Cc2cc(NS(=O)(=O)c3ccccc3)ccc2O[C@H]1CN(C)S(=O)(=O)c1cn(C)cn1	0.1	3.1	1.7[16.7 µM]	9.2	13.6	-1.2
COc1ccccc1Nc1nc(-c2sc(NC(=O)C(C)(C)C)nc2C)cs1	13.6*	0.0	2.6	0.1	u	1.7
CN(C)C(=O)c1ccc(-c2ccc([C@@H]3[C@H]4CN(C(=O)C5CCC5)CC(=O)N4[C@H]3CO)cc2)cc1	-1.8	0.1	x	-10.1	-2.5	-0.6
C[C@@H]1CN([C@H](C)CO)C(=O)c2cc(NC(=O)CCCN(C)C)ccc2O[C@@H](C)CCCCO[C@H]1CN(C)S(=O)(=O)c1cccs1	-0.7	-0.1	x	3.3	34.3*	-1.6
C[C@@H]1CN([C@H](C)CO)C(=O)c2cccc(NC(=O)Nc3ccc4c(c3)OCO4)c2O[C@@H]1CN(C)C(=O)Nc1ccc(C(F)(F)F)cc1	-0.6	59.9*	-4.0[16.7 µM]	-34.9	2.7	-0.2
CC1(C)C2([N+](=O)[O-])CN3CC1([N+](=O)[O-])CN(C2)C3c1ccccc1 (stereo unspecified)	x	x	x	56.2*	x	x
